# According to ChEMBL document CHEMBL1144556, “Design, synthesis, and SAR analysis of novel selective sigma1 ligands” (Bioorg Med Chem, 2007):
# What was measured:
# [1] = molecular target: Sigma non-opioid intracellular receptor 1 (Cavia porcellus, UniProt Q60492); experiment: Displacement of [3H](+)-pentazocine from sigma 1 receptor in guinea pig brain membrane; format: cell membranes
# Outline: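 Guinea pig brain (minus cerebella) membranes were homogenized in ice-cold 0.32 M sucrose, pH 7.4, washed in 10 mM Tris-HCl, pH 7.4, and stored at −80 °C. Tritiated (+)-pentazocine (28 Ci/mmol; Kd 1.6 ± 0.3 nM, n = 3) was incubated with test compounds from 10^-11 to 10^-5 M in Tris-HCl, pH 7.4, for 150 min at 37 °C. Haloperidol defined nonspecific binding. Reactions were stopped by filtration through PEI-presoaked glass fiber filters.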
# [2] = Displacement of [3H]DTG from sigma 2 receptor in guinea pig brain membrane; format: cell membranes, Cavia porcellus
# Outline: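 Guinea pig brain membranes were incubated with test compounds, with 400 nM (+)-SKF10,047 added to mask σ1 sites. Incubation was in 50 mM Tris-HCl, pH 8.0, for 120 min at room temperature. Reactions were stopped with ice-cold 10 mM Tris-HCl, pH 8.0, and filtered through glass fiber filters presoaked in 0.5% poly(ethylenimine).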
# Cavia porcellus = organism: Cavia porcellus; experiment: Selectivity for sigma 1 receptor over sigma 2 receptor in guinea pig brain membranes; format: cell membranes; details: Membrane
# Chain of Sigma non-opioid intracellular receptor 1 (Q60492 whole entry): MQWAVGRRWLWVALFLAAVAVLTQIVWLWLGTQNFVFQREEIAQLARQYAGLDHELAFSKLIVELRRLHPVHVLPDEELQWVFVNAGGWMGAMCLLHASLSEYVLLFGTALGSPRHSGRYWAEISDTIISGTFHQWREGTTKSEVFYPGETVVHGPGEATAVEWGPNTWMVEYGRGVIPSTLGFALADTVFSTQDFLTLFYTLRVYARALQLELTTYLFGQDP
SMILES,Ki [1] [nM],Ki [2] [nM],Ratio Ki (Cavia porcellus)
C/C(=C\CN(C)C)c1cccc2ccccc12,102,701,6.87
C/C(=C\CN(C)Cc1ccccc1)c1ccc2ccccc2c1,7.88,873,111
C/C(=C\CN(C)C)c1ccc2cc(O)ccc2c1,229,1390,6.1
CC(CCN(C)C)c1ccc2cc(O)ccc2c1 (racemic),19,1330,70
CN(C)CCC(C)(O)c1ccc2ccccc2c1 (racemic),25,171,6.8
CC(CCN(C)C)c1ccc(-c2ccccc2)cc1 (stereo not given),1.02,161,158
CC(CCN(C)C)c1ccc2ccccc2c1 (stereo not given),1.95,43.8,22.5
COc1ccc2cc(/C(C)=C/CN(C)C)ccc2c1,21.4,985,46
C/C(=C\CN(C)C)c1ccc2ccccc2c1,19.8,148,7.5
C/C(=C\CN(C)C)c1ccc(-c2ccccc2)cc1,1.4,106,75.7
C/C(=C\CN(C)Cc1ccccc1)c1ccc(-c2ccccc2)cc1,6.32,75.7,12
COc1ccc2cc(C(C)CCN(C)C)ccc2c1 (racemic),2.3,60.4,26.3
CC(CCN(C)Cc1ccccc1)c1ccc(-c2ccccc2)cc1 (stereo not given),5.8,591,102
CC(CCN(C)C)c1cccc2ccccc12 (stereo not given),47.2,205,4.3
CC(CCN(C)Cc1ccccc1)c1ccc2ccccc2c1 (stereo not given),5.4,139,25.7
